The source of these data is ChEMBL document CHEMBL1687858, “Natural and semisynthetic mammea-type isoprenylated dihydroxycoumarins uncouple cellular respiration” (J Nat Prod, 2011).

Experiment [1] deals with T47D. Nature of the experiment: Antiproliferative activity against human T47D cells after 48 hrs. Format: functional, cell-based. A digest of the protocol: (§1)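 Tumor cells (T47D or PC-3, from ATCC) exposed 48 h to compounds at 0.31 to 20 μM, from DMSO stocks with final DMSO under 0.5%. EC50 and 95% CI derived from one experiment run in triplicate. Maximum inhibition set at 50% for T47D and 40% for PC-3.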

The target of experiment [2] is T1, Hypoxia inducible factors; HIF-1-alpha, HIF-2-alpha (Homo sapiens, UniProt Q16665+Q99814). Put plainly: Inhibition of hypoxia-induced HIF1 activation in human T47D cells expressing pGL3 construct after 16 hrs by cell-based luciferase reporter assay. An outline of the steps:
(§2)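 T47D cells carrying an HIF-1 luciferase reporter, induced for 16 h either by hypoxia (1% O2) or by 10 μM 1,10-phenanthroline, with compounds over 0.31 to 20 μM. IC50 and 95% CI taken from one representative of two independent experiments, each run in triplicate.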

For experiment [3], the target named is T1, Hypoxia inducible factors; HIF-1-alpha, HIF-2-alpha. Put plainly: Inhibition of 1,10-phenanthrolin-induced HIF1 activation in human T47D cells expressing pGL3 construct after 16 hrs by cell-based luciferase reporter assay. A digest of the protocol: as §2
(Reporter assays use an easily measured gene product as a stand-in for the process of interest.)

Experiment [4] relates to PC-3. Put plainly: Antiproliferative activity against human PC3 cells after 48 hrs. It counts as functional, cell-based. The note with it: PC-3, 48 h. An outline of the steps:
as §1

The subject of experiment [5] is T47D. Put plainly: Effect on cellular respiration in human T47D cells assessed as increase in state 4 respiration at 0.3 to 3 uM by cell-based reporter assay. It counts as functional. A digest of the protocol:
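Respiring T47D cells given oligomycin (1 μM) to set state 4 respiration, then compound or FCCP added at 0.3, 1 and 3 μM. Reported as Respiration Index = OCR (oligomycin + compound) / OCR (oligomycin).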

The test system of experiment [6] is T47D. Put plainly: Effect on cellular respiration in human T47D cells assessed as decrease in oxygen consumption at 0.3 to 10 uM by cell-based reporter assay in presence of F0F1ATPase 1 uM inhibitor oligomycin. Format: functional.
Experiment [7] concerns T47D. Nature of the experiment: Effect on cellular respiration in human T47D cells assessed as decrease in oxygen consumption at 10 uM by cell-based reporter assay. Format: functional. A digest of the protocol:
(§3)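 Oxygen consumption of T47D cells measured with compound at 0.3, 1, 3 and 10 μM. Reported as Relative Respiration Rate = 100 × (OCR compound / OCR untreated control) − 100. FCCP included as reference uncoupler. Mean + SD from three independent experiments.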

The test system of experiment [8] is T47D. Put plainly: Inhibition of hypoxia-induced VEGF protein secretion in human T47D cells after 16 hrs by ELISA. Format: functional, cell-based. An outline of the steps:
(§4)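 T47D cells held under hypoxia (1% O2, 16 h) with compound at 3 or 10 μM. VEGF in conditioned medium measured by ELISA and normalized to cellular protein. Normoxic and hypoxic medium controls included. Mean + SD from one experiment run in triplicate.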
(In general: In an ELISA, binding on a coated surface is turned into a signal by an enzyme label.)

Experiment [9] deals with T47D. Nature of the experiment: Effect on cellular respiration in human T47D cells assessed as oxygen consumption at 0.3 uM by cell-based reporter assay. Format: functional. A digest of the protocol:
as §3

Experiment [10] has as its system T47D. Nature of the experiment: Inhibition of hypoxia-induced VEGF protein secretion in human T47D cells upto 10 uM after 16 hrs by ELISA. Format: functional. An outline of the steps:
as §4

Experiment [11] has as its system T47D. Nature of the experiment: Inhibition of hypoxia-induced VEGF protein secretion in human T47D cells at 3 uM after 16 hrs by ELISA. Format: functional. An outline of the steps: as §4
Experiment [12] has as its system T47D. Put plainly: Cytostatic effect against human T47D cells assessed as cell growth inhibition at 20 uM after 48 hrs. Also noted: scale not given: the % may be the effect or the level left. Format: functional.
For experiment [13], the system named is PC-3. Nature of the experiment: Antiproliferative activity against human PC3 cells assessed as cell viability at 20 uM. It counts as functional. The note with it: read-out: Activity.

Calls of active or inactive are those of the source. The calls are words filed in the database; no cut-off is given here.

Broadly, the IC50 is the midpoint of a concentration-inhibition curve. For `CC(C)=CCc1c(O)c(C(=O)CC(C)C)c(O)c2c(-c3ccccc3)cc(=O)oc12` [MAMMEISIN], the IC50 in the experiment with T47D [1] was 4.28 µM; in experiment [2] it was 4.44 µM; in [3], 3.71 µM; with PC-3 [4], 5.31 µM.

Regarding `CC[C@H](C)C(=O)c1c(O)c(CC=C(C)C)c(O)c2c(-c3ccccc3)cc(=O)oc12`, the IC50 with T47D [1] was 4.01 µM; in experiment [2], 6.76 µM; in experiment [3], 5.96 µM; in the experiment on PC-3 [4] it was 5.26 µM.

Turning to `CCCC[C@H](OC)c1cc(=O)oc2c(CC(=O)[C@@H](C)CC)c(OC)c(CC=C(C)C)c(OC)c12`, the IC50 with T47D [1] was 4.67 µM; in [2], 5.91 µM; in [3] it was 15.7 µM; with PC-3 [4], more than 20 µM.

In the case of `CCCCCc1cc(=O)oc2c(C(=O)CC(C)C)c(O)c(CC=C(C)C)c(O)c12`, the outcome with T47D [5], with T47D [6] and in the experiment with T47D [7] was Active. The IC50 amounted to 1.36 µM with T47D [1], 2.76 µM in experiment [2], 2.71 µM in experiment [3] and 1.88 µM in the experiment with PC-3 [4]. The inhibition result in the experiment on T47D [8] was “Dose-dependent effect”. Further, the outcome in the experiment with T47D [9] was inactive.

For the molecule `CCCc1cc(=O)oc2c(CC=C(C)C)c(O)c(C(=O)[C@H](C)CC)c(O)c12`, the result in the experiment with T47D [5], in the experiment on T47D [6] and in the experiment with T47D [7] was Active. Also, the IC50 in the experiment with T47D [1] came out at 5.52 µM; in experiment [2], 9.96 µM; in experiment [3], 8.21 µM; in the experiment with PC-3 [4], 10.5 µM. The Activity in the experiment on T47D [10] came out at 1 µM. Further, the result with T47D [9] was inactive.

Consider `CC[C@H](C)C(=O)c1c(O)c(CC=C(C)C)c2oc(=O)cc(-c3ccccc3)c2c1O`, for which the IC50 in the experiment with T47D [1] was 2.88 µM; in [2] it was 4.63 µM; in experiment [3], 4.82 µM; in the experiment with PC-3 [4], 3.82 µM.

`CCCc1cc(=O)oc2c(C(=O)CC(C)C)c(O)c(CC=C(C)C)c(O)c12`: the result in the experiment with T47D [5], in the experiment on T47D [6] and with T47D [7] was Active. For the same molecule, the half-inhibitory concentration (IC50) in the experiment on T47D [1] was determined as 1.32 µM; in experiment [2], 2.2 µM; in [3] it was 1.28 µM; in the experiment with PC-3 [4], 2.27 µM. Moreover, in the experiment on T47D [11], the inhibition entry was “inactive”. Further, in the experiment on T47D [8], the inhibition entry is “Dose-dependent effect”. In addition, the outcome in the experiment on T47D [9] was inactive.

Regarding `CCCC[C@H](O)c1cc(=O)oc2c(CC(=O)[C@@H](C)CC)c(OC)c(CC=C(C)C)c(OC)c12`, the IC50 with T47D [1] is 6.18 µM; in experiment [2] it was 7.42 µM; in [3], 11.3 µM; in the experiment on PC-3 [4], 10.6 µM.

For `CCCC[C@H](O)c1cc(=O)oc2c(C(=O)[C@@H](C)CC)c(OC)c(CC=C(C)C)c(OC)c12`, the Activity entry in the experiment on T47D [5] is “Non-toxic”; in the experiment on T47D [12], 91%. Also, the IC50 was found to be 4.54 µM with T47D [1], 6.31 µM in experiment [2], 6.5 µM in experiment [3] and 6.41 µM in the experiment with PC-3 [4]. Also, the inhibition result in the experiment with T47D [11] is “Active”. In addition, the result with T47D [6] and with T47D [7] was Active. In the experiment with T47D [8], the inhibition result was “Dose-dependent effect”. For the same molecule, the viability at 20 µM in the experiment with PC-3 [13] worked out at 93%. Also, the result in the experiment with T47D [9] was inactive.

With `CCCCCc1cc(=O)oc2c(CC=C(C)C)c(O)c(C(=O)[C@H](C)CC)c(O)c12` [MAMMEA C/AB], the IC50 in the experiment with T47D [1] turned out to be 3.57 µM; in experiment [2] it was 5.7 µM; in experiment [3], 5.31 µM; in the experiment with PC-3 [4], 4.18 µM.

For the molecule `CCCC[C@H](OC)c1cc(=O)oc2c(C(=O)[C@@H](C)CC)c(OC)c(CC=C(C)C)c(OC)c12`, the IC50 with T47D [1] was 6.95 µM; in experiment [2], 13.2 µM; in [3] it was 18.4 µM; in the experiment with PC-3 [4], more than 20 µM.

As for `CC(C)=CCc1c(O)c(C(=O)CC(C)C)c2oc(=O)cc(-c3ccccc3)c2c1O` [ISOMAMMEISIN], the outcome in the experiment on T47D [5], in the experiment with T47D [6] and in the experiment with T47D [7] was Active. Also, the IC50 was found to be 1.57 µM with T47D [1], 3.23 µM in experiment [2], 3.73 µM in [3] and 2.18 µM in the experiment on PC-3 [4]. Further, in the experiment on T47D [8], the inhibition result was “Dose-dependent effect”. Moreover, the outcome in the experiment with T47D [9] was inactive.

Consider `CCCc1cc(=O)oc2c(CC=C(C)C)c(O)c(C(=O)CC(C)C)c(O)c12`, for which the IC50 in the experiment on T47D [1] was 3.62 µM; in experiment [2], 9.4 µM; in [3], 9.56 µM; in the experiment on PC-3 [4], 7.03 µM.

In the case of `CCCCCc1cc(=O)oc2c(C(=O)[C@@H](C)CC)c(O)c(CC=C(C)C)c(O)c12`, the IC50 in the experiment on T47D [1] came out at 1.56 µM; in experiment [2] it was 3.73 µM; in experiment [3], 3.4 µM; with PC-3 [4], 2.19 µM.

`CCCC[C@H](O)c1cc(=O)oc2c(C(=O)CC(C)C)c(O)c(CC=C(C)C)c(O)c12`: the 50% inhibitory concentration (IC50) in the experiment on T47D [1] came out at 0.91 µM; in experiment [2] it was 1.72 µM; in [3], 1.81 µM; in the experiment on PC-3 [4], 1.14 µM.

On to `CCCC[C@H](OC(C)=O)c1cc(=O)oc2c(C(=O)[C@@H](C)CC)c(OC(C)=O)c(CC=C(C)C)c(OC(C)=O)c12`, for which the Activity result is “Non-toxic” in the experiment on T47D [5] and 82% with T47D [12]. In addition, the IC50 in the experiment with T47D [1] amounted to 0.73 µM; in [2], 0.83 µM; in [3], 1.06 µM; in the experiment on PC-3 [4], 1.17 µM. For the same molecule, the result in the experiment with T47D [6] and in the experiment with T47D [7] was Active. Also, the viability at 20 µM with PC-3 [13] came to 65%. Besides, the outcome with T47D [9] was inactive.

With `CCCc1cc(=O)oc2c(C(=O)[C@@H](C)CC)c(O)c(CC=C(C)C)c(O)c12`, the IC50 came to 3.22 µM in the experiment with T47D [1], 5.04 µM in experiment [2], 3.25 µM in experiment [3] and 6.05 µM in the experiment with PC-3 [4].

Take `CCCC[C@H](O)c1cc(=O)oc2c(C(=O)[C@@H](C)CC)c(O)c(CC=C(C)C)c(O)c12`: the outcome in the experiment on T47D [5], with T47D [6] and in the experiment on T47D [7] was Active. Besides, the IC50 with T47D [1] is 1.36 µM; in experiment [2] it was 2.23 µM; in experiment [3], 2.3 µM; with PC-3 [4] it was 2.09 µM. Moreover, the inhibition result in the experiment with T47D [11] was “inactive”. The inhibition entry in the experiment on T47D [8] is “Dose-dependent effect”. The outcome with T47D [9] was inactive.

`CCCC[C@H](OC(C)=O)c1cc(=O)oc2c(C(=O)[C@@H](C)CC)c(O)c(CC=C(C)C)c(OC(C)=O)c12`: the IC50 in the experiment with T47D [1] came to 0.97 µM; in experiment [2], 2.06 µM; in [3], 1.68 µM; in the experiment on PC-3 [4] it was 1.16 µM.

As for `CCCCCc1cc(=O)oc2c(CC=C(C)C)c(O)c(C(=O)CC(C)C)c(O)c12`, the IC50 in the experiment with T47D [1] is 3.13 µM; in [2], 4.19 µM; in experiment [3], 4.12 µM; in the experiment with PC-3 [4], 3.36 µM.

Take `CCCC[C@H](OC(C)=O)c1cc(=O)oc2c(C(=O)[C@@H](C)CC)c(OC(C)=O)c(CC=C(C)C)c(O)c12`: the IC50 with T47D [1] was determined as 4.72 µM; in [2], 5.11 µM; in experiment [3], 5.47 µM; with PC-3 [4] it was 6.41 µM.
